Results on 15 molecules are retold here after ChEMBL document CHEMBL2380224, “Fragment-based ligand design of novel potent inhibitors of tankyrases” (J Med Chem, 2013).

For data set [1], the target named is T1, Poly [ADP-ribose] polymerase tankyrase-2 (Homo sapiens, UniProt Q9H2K2).
T1 sequence (Q9H2K2 whole entry): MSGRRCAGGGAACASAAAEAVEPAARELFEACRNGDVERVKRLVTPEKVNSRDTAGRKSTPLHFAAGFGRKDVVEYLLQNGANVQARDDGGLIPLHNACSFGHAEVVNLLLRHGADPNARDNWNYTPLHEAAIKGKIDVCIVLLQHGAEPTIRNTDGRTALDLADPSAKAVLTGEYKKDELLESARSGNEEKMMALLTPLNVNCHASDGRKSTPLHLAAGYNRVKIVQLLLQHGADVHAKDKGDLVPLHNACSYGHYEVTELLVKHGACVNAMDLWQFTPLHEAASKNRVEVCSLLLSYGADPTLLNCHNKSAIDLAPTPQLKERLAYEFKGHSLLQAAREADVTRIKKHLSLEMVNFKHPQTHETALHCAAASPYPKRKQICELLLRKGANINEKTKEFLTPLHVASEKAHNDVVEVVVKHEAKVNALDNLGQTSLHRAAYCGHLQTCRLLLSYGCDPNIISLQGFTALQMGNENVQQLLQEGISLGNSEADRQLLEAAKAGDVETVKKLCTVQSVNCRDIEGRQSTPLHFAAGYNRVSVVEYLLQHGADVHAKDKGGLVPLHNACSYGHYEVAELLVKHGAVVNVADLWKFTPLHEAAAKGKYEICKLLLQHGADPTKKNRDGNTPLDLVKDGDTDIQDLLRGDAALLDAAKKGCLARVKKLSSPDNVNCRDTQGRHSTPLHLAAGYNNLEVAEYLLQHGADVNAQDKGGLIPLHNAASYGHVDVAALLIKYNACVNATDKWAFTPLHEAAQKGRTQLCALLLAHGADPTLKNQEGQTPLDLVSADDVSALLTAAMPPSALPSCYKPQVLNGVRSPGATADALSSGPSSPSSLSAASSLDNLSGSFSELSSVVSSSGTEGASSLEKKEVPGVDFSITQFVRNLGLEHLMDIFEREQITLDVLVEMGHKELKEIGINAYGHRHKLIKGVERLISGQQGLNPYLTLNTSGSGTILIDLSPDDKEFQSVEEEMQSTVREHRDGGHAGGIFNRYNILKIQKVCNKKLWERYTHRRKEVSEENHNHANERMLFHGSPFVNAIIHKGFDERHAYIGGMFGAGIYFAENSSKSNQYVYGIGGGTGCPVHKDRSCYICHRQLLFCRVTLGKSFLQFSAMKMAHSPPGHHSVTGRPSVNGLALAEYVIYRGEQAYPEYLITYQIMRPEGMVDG
The data set is described as follows: Inhibition of auto-PARsylation of GST-tagged TNKS2 PARP domain (947 to 1162) (unknown origin) expressed in Escherichia coli BL21(DE3) after 2 hrs by LC/MS analysis.

The target in data set [2] is T2, Poly [ADP-ribose] polymerase tankyrase-2 (Homo sapiens) (UniProt Q9H2K2).
T2 sequence (whole entry): T1 sequence (Q9H2K2 whole entry)
The data set is described as follows: Binding affinity to TNKS2 PARP domain (947 to 1162) (unknown origin) expressed in Escherichia coli BL21(DE3) assessed as thermal stabilization at 125 uM by differential scanning flourimetric analysis. Put shortly:
(§1)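 DSF dose−response. TNKS2 at 0.2 mg/mL with SYPRO Orange (5×). Compounds were serially diluted in 100% DMSO at 50× the assay concentration. Chymotrypsin (1/100 TNKS2 mass equivalents) was added to the protein–dye mix just before the run. Scanned 25−80 °C at about 2 °C/min, ex 490/em 575 nm, and Tm shift was taken against the DMSO control.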

Data set [3] concerns the target T1, Poly [ADP-ribose] polymerase tankyrase-2. The data set is described as follows: Binding affinity to 6His-tagged TNKS2 PARP domain (947 to 1162) (unknown origin) expressed in Escherichia coli BL21(DE3) by surface plasmon resonance analysis. Put shortly: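 SPR on a Biacore instrument. Running buffer: 20 mM PBS pH 7.4, 0.05% Tween20, 2% DMSO. His-tagged TNKS2 (20 μg/mL in 20 mM PBS pH 7.4) was capture-coupled at 10 μL/min onto a Ni²⁺/NHS doubly preactivated NTA chip, to a target of 5000 RU.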

The target of data set [4] is T2, Poly [ADP-ribose] polymerase tankyrase-2 (Homo sapiens). The data set is described as follows: Binding affinity to TNKS2 PARP domain (947 to 1162) (unknown origin) expressed in Escherichia coli BL21(DE3) assessed as thermal stabilization at 1 mM by differential scanning flourimetric analysis. Summed up:
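Fragment screen by DSF. TNKS2 at 0.2 mg/mL with SYPRO Orange (5×). Compound added from 50 mM DMSO stocks, giving final 1 mM and 2% DMSO; DMSO controls on each plate. Scanned 25−80 °C at about 2 °C/min, fluorescence ex 490/em 575 nm. Curves inspected visually; Tm fitted to sigmoidal transitions.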

The target is the same in data set [5]. The data set is described as follows: Binding affinity to TNKS2 PARP domain (947 to 1162) (unknown origin) expressed in Escherichia coli BL21(DE3) assessed as thermal stabilization by differential scanning flourimetric analysis. Summed up: as §1
Data set [6] can be described thus: Thermodynamic solubility of the compound in pION buffer at 500 uM after 18 hrs at pH 4.0 by UV-spectrophotometric analysis. The class given is physicochemical. The following applies: read-out: Therm_solubility. Summed up: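 A 50 mM DMSO stock was diluted into pH 4.0 pION buffer (final 500 μM test compound) and incubated sealed for 18 h. Samples were vacuum filtered, discarding the first filtrate used to wet the filter. Filtrate was mixed 1:1 with 1-propanol for UV read-out.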

The target of data set [7] is T3, Protein mono-ADP-ribosyltransferase PARP11 (Homo sapiens) (UniProt Q9NR21).
T3 sequence (whole entry): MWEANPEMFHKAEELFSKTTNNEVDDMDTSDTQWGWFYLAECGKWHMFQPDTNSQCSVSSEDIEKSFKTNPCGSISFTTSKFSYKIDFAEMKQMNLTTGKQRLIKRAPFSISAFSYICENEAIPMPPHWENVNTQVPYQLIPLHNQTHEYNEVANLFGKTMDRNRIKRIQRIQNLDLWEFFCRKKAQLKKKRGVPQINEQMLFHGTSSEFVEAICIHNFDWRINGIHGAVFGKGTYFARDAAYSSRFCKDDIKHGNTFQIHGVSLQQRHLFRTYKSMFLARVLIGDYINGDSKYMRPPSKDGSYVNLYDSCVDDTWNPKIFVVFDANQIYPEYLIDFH
The data set is described as follows: Inhibition of PARP11 (unknown origin) at 10 uM relative to control.

Data set [8] addresses T4, Protein mono-ADP-ribosyltransferase TIPARP (Homo sapiens) (UniProt Q7Z3E1).
T4 sequence (whole entry): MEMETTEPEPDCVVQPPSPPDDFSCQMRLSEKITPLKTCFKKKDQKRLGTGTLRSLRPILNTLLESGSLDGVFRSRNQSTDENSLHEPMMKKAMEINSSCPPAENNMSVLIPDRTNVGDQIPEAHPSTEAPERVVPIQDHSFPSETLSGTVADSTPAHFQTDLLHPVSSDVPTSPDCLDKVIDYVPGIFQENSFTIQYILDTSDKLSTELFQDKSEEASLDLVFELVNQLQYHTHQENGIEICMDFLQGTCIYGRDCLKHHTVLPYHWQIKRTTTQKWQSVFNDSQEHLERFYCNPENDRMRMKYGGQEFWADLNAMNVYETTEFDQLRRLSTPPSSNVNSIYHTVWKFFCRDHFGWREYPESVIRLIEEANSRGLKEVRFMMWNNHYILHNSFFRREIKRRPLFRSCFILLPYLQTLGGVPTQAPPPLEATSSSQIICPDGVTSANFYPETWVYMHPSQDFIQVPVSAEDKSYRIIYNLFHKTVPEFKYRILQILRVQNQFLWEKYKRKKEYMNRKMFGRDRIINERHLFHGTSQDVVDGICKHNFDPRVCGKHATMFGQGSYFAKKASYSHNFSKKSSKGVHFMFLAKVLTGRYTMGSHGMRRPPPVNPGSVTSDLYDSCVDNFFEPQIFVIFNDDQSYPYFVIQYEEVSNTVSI
The data set is described as follows: Inhibition of PARP7 (unknown origin) at 10 uM relative to control.

In data set [9] the target is Protein mono-ADP-ribosyltransferase PARP6 (Homo sapiens, UniProt Q2NL67). The data set is described as follows: Inhibition of PARP6 (unknown origin).
Protein mono-ADP-ribosyltransferase PARP6, sequence (Q2NL67 whole entry): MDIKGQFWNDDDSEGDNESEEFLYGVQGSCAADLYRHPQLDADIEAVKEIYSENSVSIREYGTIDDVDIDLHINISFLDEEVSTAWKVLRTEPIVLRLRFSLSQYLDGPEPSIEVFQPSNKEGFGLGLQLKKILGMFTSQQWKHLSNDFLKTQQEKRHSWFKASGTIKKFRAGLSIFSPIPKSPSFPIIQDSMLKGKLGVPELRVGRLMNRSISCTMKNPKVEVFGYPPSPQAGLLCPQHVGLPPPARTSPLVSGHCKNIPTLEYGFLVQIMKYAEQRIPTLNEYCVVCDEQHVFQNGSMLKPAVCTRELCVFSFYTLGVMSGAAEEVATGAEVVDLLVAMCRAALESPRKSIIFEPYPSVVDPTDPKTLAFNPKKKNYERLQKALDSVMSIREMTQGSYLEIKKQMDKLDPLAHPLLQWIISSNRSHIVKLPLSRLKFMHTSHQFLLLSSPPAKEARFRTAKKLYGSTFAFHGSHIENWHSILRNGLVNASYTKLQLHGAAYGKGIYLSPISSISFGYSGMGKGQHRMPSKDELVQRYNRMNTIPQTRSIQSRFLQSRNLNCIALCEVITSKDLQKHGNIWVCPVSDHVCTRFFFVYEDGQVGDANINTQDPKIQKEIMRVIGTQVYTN

≈ marks a conversion by molar mass, not a printed value.

In turn, `Cc1cc(=O)[nH]c2cc(-c3ccc(N)cc3Cl)ccc12` registered a half-maximal inhibitory concentration (IC50) in data set [1] of 39 nM. Also, the ΔTm in data set [2] worked out at 9.4 °C. In data set [3], this molecule gave a Kd of 39 nM.
The molecule `Oc1ccc2ccccc2n1` registered a 50% inhibitory concentration (IC50) in data set [1] above 20000 nM.
In [1], `Cc1cc(=O)[nH]c2ccccc12` had an IC50 of 12000 nM. In addition, in data set [4], the ΔTm was found to be 1.1 °C.
On to `O=c1[nH]nc(Cl)c2ccccc12`, for which the Activity entry in data set [5] was “Dose-dependent effect”. For the same molecule, the thermal shift (ΔTm) in [4] came out at 1.3 °C.
Consider `Cc1cc(=O)[nH]c2cc(-c3ccc(C(=O)O)cc3Cl)ccc12`, for which the IC50 in data set [1] was 21 nM. In addition, the ΔTm in data set [2] was 7.4 °C. The solubility thermodynamic at 18 h, 500 µM in [6] worked out at 4.3 µg/mL (≈ 13.7 µM).
On to `Cc1cc(=O)[nH]c2cc(-c3cccc(F)c3)ccc12`, for which, in data set [1], the IC50 was found to be 150 nM. The ΔTm in data set [2] is 4.4 °C.
In the case of `Cc1cc(=O)[nH]c2cc(-c3ccccc3Cl)ccc12`, in data set [1], half-maximal inhibition (IC50) was put at 9 nM. Moreover, the ΔTm in data set [2] is 6.3 °C. In addition, in data set [6], the solubility thermodynamic at 18 h, 500 µM was below 0.1 µg/mL. The molecule also showed a dissociation constant (Kd) in [3] of 57 nM.
`COc1ccccc1-c1ccc2c(C)cc(=O)[nH]c2c1` displayed an IC50 in data set [1] of 1370 nM. In addition, the ΔTm in [2] is 1.5 °C.
With `O=C(c1cc(Cc2n[nH]c(=O)c3ccccc23)ccc1F)N1CCN(C(=O)C2CC2)CC1`, the values for the inhibition in data set [7] and in data set [8] were 72% and 84%, respectively.
`Cc1cc(=O)[nH]c2cc(-c3ccc(C(=O)NCCN4CCOCC4)cc3Cl)ccc12` registered an IC50 in data set [1] of 22 nM. Moreover, the shift in melting temperature (ΔTm) in [2] was determined as 9.9 °C. For the same molecule, the solubility thermodynamic at 18 h, 500 µM in [6] stood at 42.6 µg/mL (≈ 100 µM). Also, the Kd in data set [3] was 18 nM.
For the molecule `Cc1cc(=O)[nH]c2cc(-c3ccccc3)ccc12`, the half-inhibitory concentration (IC50) in [1] amounted to 180 nM. The ΔTm in data set [2] was found to be 3.2 °C. In addition, the solubility thermodynamic at 18 h, 500 µM in data set [6] was found to be 0.65 µg/mL (≈ 2.76 µM). Besides, in [3], the affinity, expressed as Kd, was 900 nM.
`COCCNC(=O)c1ccc(-c2ccc3c(C)cc(=O)[nH]c3c2)c(Cl)c1`: the 50% inhibitory concentration (IC50) in data set [1] was 9 nM. Also, in data set [2], the thermal shift (ΔTm) is 10.1 °C. This molecule had an equilibrium dissociation constant (Kd) in data set [3] of 16 nM.
Consider `Cc1cc(=O)[nH]c2ccc(-c3ccccc3)cc12`, for which, in data set [1], the IC50 was above 20000 nM. Also, the thermal shift (ΔTm) in [2] worked out at 0.6 °C.
On to `Oc1nc(-c2ccc(C(F)(F)F)cc2)nc2c1CSCC2`, for which, in data set [9], the IC50 was above 10000 nM.
Regarding `Cc1cc(=O)[nH]c2cc(-c3ccc(F)cc3)ccc12`, the 50% inhibitory concentration (IC50) in [1] amounted to 310 nM. Further, in [2], the ΔTm was 3.1 °C.

Usually IC50 stands for the concentration needed to halve the response being measured. The low end stands for higher potency, the high end for lower potency. By ΔTm is commonly meant the shift of the melting midpoint relative to a reference. By Kd is commonly meant a measure of binding affinity in units of concentration. A lower Kd goes with a tighter complex. By inhibition is commonly meant the drop in the measured response relative to a control, in per cent. Low values mean little suppression, high ones strong suppression.
